Assay [1] relates to bloodstream form T. brucei (strain 427). Kind of assay: T. brucei culturing and drug test. The assay is classed as cell-based, Trypanosoma brucei. The note with it: for Trypanocidal activity (in words): at concentrations up to 5 mg mL^−1; for Trypanocidal properties (in words): bloodstream form T. brucei. The procedure, abridged: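 Parasites were kept at 37 °C in modified Iscove's medium (pH 7.4) and grown for 48 h with a range of test compound concentrations. Cell density at each concentration was counted by hemocytometer and expressed as percent of untreated control growth. Concentrations giving 50% and 90% growth inhibition (IC₅₀, IC₉₀) were determined. Run in triplicate.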

In a further assay the test system is sindbis virus. The assay is classed as cell-based. The note with it: microscopy and MTS assay. In general terms: Tetrazolium assays rely on reduction of a dye to a coloured formazan, in cell work by metabolically active cells.
For assay [2], the system named is respiratory syncytial virus. The class given is cell-based. The note with it: microscopy and MTS assay.
Assay [3] relates to herpes simplex virus type 1. The assay is classed as cell-based. The note with it: microscopy and MTS assay.
The next assay concerns Punta Toro virus. The assay is classed as cell-based. The note with it: microscopy and MTS assay.
In the next assay the test system is influenza virus A/H1N1. The class given is cell-based, influenza virus A/Puerto Rico/8/34 (H1N1). Conditions: influenza virus A/H1N1 (A/Puerto Rico/8/34); microscopy and MTS assay.
The next assay deals with parainfluenza-3 virus. The assay is classed as cell-based. Conditions: microscopy and MTS assay.
The next assay deals with Reovirus-1. The class given is cell-based. Conditions: microscopy and MTS assay.
The next assay relates to vaccinia virus. The assay is classed as cell-based.
A further assay has as its system Coxsackievirus B4. The class given is cell-based. Conditions: microscopy and MTS assay.
For the next assay, the system named is NMDA receptors. The class given is cell-based. Conditions: for NMDA receptor antagonism (in words): cerebellar granule neurons, glutamate or NMDA 100 μM + glycine 10 μM.
The next assay deals with influenza virus A/H3N2. The class given is cell-based, influenza virus A/Hong Kong/7/87 (H3N2). Conditions: influenza virus A/H3N2 (A/Hong Kong/7/87); microscopy and MTS assay.
Assay [4] deals with herpes simplex virus type 2. The class given is cell-based. Conditions: microscopy and MTS assay.
Assay [5] relates to vesicular stomatitis virus. The class given is cell-based.
Another assay has as its system feline coronavirus. The class given is cell-based. Conditions: microscopy and MTS assay.
For a further assay, the system named is influenza virus B. The assay is classed as cell-based, influenza virus B/Hong Kong/5/72. The note with it: influenza virus B (B/Hong Kong/5/72); microscopy and MTS assay.

Structures are written as SMILES. Structures can show the parent of a compound that is named as a salt.

On to `NC12CC3CC(CC(C3)O1)C2` [Compound 7, (2-Oxaadamant-1-yl)amine hydrochloride], for which the “Trypanocidal activity (in words)” value in assay [1] is reported as “no activity”. For the same compound, the Antiviral activity result in the assay with sindbis virus is listed as “None of the tested compounds displayed activity”; in assay [2], “None of the tested compounds displayed activity”; in assay [3], “None of the tested compounds displayed activity”; in the assay on Punta Toro virus it was “None of the tested compounds displayed activity”; in the assay with influenza virus A/H1N1, “none of the compounds was found to be active”; in the assay on parainfluenza-3 virus, “None of the tested compounds displayed activity”. In addition, the Antiviral activity entry was “None of the tested compounds displayed activity” in the assay with Reovirus-1; “None of the tested compounds displayed activity” in the assay on vaccinia virus; “None of the tested compounds displayed activity” in the assay with Coxsackievirus B4; “none of the compounds was found to be active” in the assay on influenza virus A/H3N2; “None of the tested compounds displayed activity” in [4]; “None of the tested compounds displayed activity” in assay [5]. Further, the Antiviral activity result in the assay on feline coronavirus was “None of the tested compounds displayed activity”; in the assay with influenza virus B, “none of the compounds was found to be active”. Also, the “NMDA receptor antagonism (in words)” value in the assay on NMDA receptors was “inactive”.

Turning to `CCC12CC3CC(C1)CC(NCc1ccccc1)(C3)O2` [Compound 13, N-Benzyl(3-ethyl-2-oxaadamant-1-yl)amine hydrochloride], the “Trypanocidal properties (in words)” value in assay [1] is “no significant trypanocidal properties”.

With `CCC12CC3CC(C1)CC(NC)(C3)O2` [Compound 15, N-Methyl(3-ethyl-2-oxaadamant-1-yl)amine hydrochloride], the “Trypanocidal properties (in words)” value in [1] is on record as “no significant trypanocidal properties”. Moreover, the Antiviral activity entry in the assay on sindbis virus was “None of the tested compounds displayed activity”; in [2] it was “None of the tested compounds displayed activity”; in [3] it was “None of the tested compounds displayed activity”; with Punta Toro virus it was “None of the tested compounds displayed activity”; in the assay on influenza virus A/H1N1 it was “none of the compounds was found to be active”; with parainfluenza-3 virus, “None of the tested compounds displayed activity”. The Antiviral activity entry in the assay with Reovirus-1 was “None of the tested compounds displayed activity”; in the assay on vaccinia virus it was “None of the tested compounds displayed activity”; in the assay on Coxsackievirus B4 it was “None of the tested compounds displayed activity”; with influenza virus A/H3N2, “none of the compounds was found to be active”; in assay [4], “None of the tested compounds displayed activity”; in [5] it was “None of the tested compounds displayed activity”. Further, the Antiviral activity result in the assay with feline coronavirus was “None of the tested compounds displayed activity”; with influenza virus B it was “none of the compounds was found to be active”.

In the case of `CCN(CC)C12CC3CC(CC(CC)(C3)O1)C2` [Compound 12, N,N-Diethyl(3-ethyl-2-oxaadamant-1-yl)amine hydrochloride], in the assay on NMDA receptors (compared with amantadine), the “Potency as NMDA receptor antagonist relative to amantadine” value is “seven times more potent than amantadine”. In addition, the “Potency as NMDA receptor antagonist relative to memantine” value with NMDA receptors (compared with memantine) is recorded as “ten times less potent than memantine”.

Regarding `CN(C)C12CC3CC(CC(C)(C3)O1)C2` [Compound 11a, N,N-Dimethyl(3-methyl-2-oxaadamant-1-yl)amine hydrochloride], the “Trypanocidal activity relative to amantadine” value in [1] (compared with amantadine) is on record as “at least 30 times”. Moreover, the “Trypanocidal activity relative to rimantadine” value in assay [1] (compared with rimantadine) was “approximately twice”. Also, in the assay on NMDA receptors, the “NMDA receptor antagonism (in words)” value was “inactive”.

As to `c1ccc(CN(Cc2ccccc2)C23CC4CC(CC(C4)O2)C3)cc1` [Compound 8, N,N-Dibenzyl(2-oxaadamant-1-yl)amine], in assay [1], the “Trypanocidal activity (in words)” value is on record as “no activity”. Moreover, in the assay on NMDA receptors, the “NMDA receptor antagonism (in words)” value was “inactive”.

On to `CN(Cc1ccccc1)C12CC3CC(CC(C3)O1)C2` [Compound 3a, N-Benzyl-N-methyl(2-oxaadamant-1-yl)amine], for which, in assay [1], the “Trypanocidal activity (in words)” value is recorded as “no activity”. Further, the “NMDA receptor antagonism (in words)” value in the assay with NMDA receptors was “inactive”.

Regarding `CC12CC3CC(C1)CC(N)(C3)O2` [Compound 10a, (3-Methyl-2-oxaadamant-1-yl)amine hydrochloride], in the assay on NMDA receptors, the “NMDA receptor antagonism (in words)” value is “inactive”.

For the compound `CN(CCc1ccccc1)C12CC3CC(CC(C3)O1)C2` [Compound 3b, N-Methyl-N-(2-phenylethyl)(2-oxaadamant-1-yl)amine hydrochloride], in [1], the “Trypanocidal activity (in words)” value is reported as “no activity”.

In the case of `c1ccc(CCNC23CC4CC(CC(C4)O2)C3)cc1` [Compound 2b, N-(2-Phenylethyl)(2-oxaadamant-1-yl)amine hydrochloride], the “Trypanocidal activity (in words)” value in [1] is listed as “no activity”.

Consider `NC12CC3CC(C1)CC(c1ccccc1)(C3)O2` [Compound 10c, (3-Phenyl-2-oxaadamant-1-yl)amine hydrochloride], for which the Antiviral activity entry in the assay with sindbis virus was “None of the tested compounds displayed activity”; in assay [2], “None of the tested compounds displayed activity”; in assay [3] it was “None of the tested compounds displayed activity”; in the assay on Punta Toro virus, “None of the tested compounds displayed activity”; in the assay on influenza virus A/H1N1, “none of the compounds was found to be active”; in the assay with parainfluenza-3 virus, “None of the tested compounds displayed activity”. In addition, the Antiviral activity entry in the assay with Reovirus-1 was “None of the tested compounds displayed activity”; in the assay with vaccinia virus, “None of the tested compounds displayed activity”; in the assay with Coxsackievirus B4 it was “None of the tested compounds displayed activity”; in the assay on influenza virus A/H3N2 it was “none of the compounds was found to be active”; in [4], “None of the tested compounds displayed activity”; in assay [5], “None of the tested compounds displayed activity”. Moreover, the Antiviral activity entry is “None of the tested compounds displayed activity” in the assay on feline coronavirus and “none of the compounds was found to be active” in the assay on influenza virus B. Moreover, the “NMDA receptor antagonism (in words)” value in the assay with NMDA receptors is “only a weak NMDA receptor antagonist”.

Turning to `NC12CC3CC(C1)CC(C1CCCCC1)(C3)O2` [Compound 10d, (3-cyclohexyl-2-oxaadamant-1-yl)amine hydrochloride], the Antiviral activity result with sindbis virus was “None of the tested compounds displayed activity”; in assay [2], “None of the tested compounds displayed activity”; in assay [3], “None of the tested compounds displayed activity”; in the assay with Punta Toro virus, “None of the tested compounds displayed activity”; in the assay with influenza virus A/H1N1 it was “none of the compounds was found to be active”; in the assay on parainfluenza-3 virus, “None of the tested compounds displayed activity”. The Antiviral activity entry in the assay on Reovirus-1 is listed as “None of the tested compounds displayed activity”; in the assay with vaccinia virus, “None of the tested compounds displayed activity”; with Coxsackievirus B4, “None of the tested compounds displayed activity”; with influenza virus A/H3N2, “none of the compounds was found to be active”; in assay [4] it was “None of the tested compounds displayed activity”; in assay [5], “None of the tested compounds displayed activity”. Further, the Antiviral activity result is “None of the tested compounds displayed activity” with feline coronavirus and “none of the compounds was found to be active” in the assay on influenza virus B.

Values taken from publication PMC3217223 (Bioorganic & Medicinal Chemistry, 2009).
